From ChEMBL document CHEMBL4138239, “Anti-inflammatory Dimeric 2-(2-Phenylethyl)chromones from the Resinous Wood of Aquilaria sinensis” (J Nat Prod, 2018)

Experiments:
RAW264.7 [1] = assay: Antiinflammatory activity in mouse RAW264.7 cells assessed as inhibition of LPS-induced nitric oxide production after 24 hrs by Griess assay; format: functional, cell-based; conditions: RAW264.7, 24 h
In short: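 RAW264.7 cells were obtained from the Peking Union Medical College Cell Bank and stimulated with LPS. Nitric oxide production was measured in the presence of test compounds. Compounds were made as DMSO stocks, with final DMSO below 0.2%. IC50 values are given as mean ± SD of three independent experiments. A positive control was included.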

RAW264.7 [2] = assay: Cytotoxicity against mouse RAW264.7 cells assessed as effect on cell viability up to 80 uM after 24 hrs by MTT assay; format: cell-based; conditions: raw264.7, 24 h
In short: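 Viability or proliferation of RAW264.7 cells was measured by MTT. Compounds were tested at up to 80 μM alongside LPS treatment for 24 h. They were made as DMSO stocks, with final DMSO below 0.2%. The assay was run to test whether lower NO reflected loss of cells.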

IC50 (RAW264.7 [1]) [µM]	Compound	Activity (RAW264.7 [2])
8.6	O=c1cc(CCc2ccccc2)oc2c1[C@@H]1c3ccc4c(=O)cc(CCc5ccccc5)oc4c3O[C@@H]([C@@H]1O)[C@H]2O	Non-Toxic
10.5	COc1ccc(CCc2cc(=O)c3c(o2)[C@@H](O)[C@@H]2Oc4c(c(O)cc5c(=O)cc(CCc6ccc(OC)cc6)oc45)[C@H]3[C@@H]2O)cc1	Non-Toxic
12	COc1ccc2oc(CCc3ccc4c(c3)O[C@H]3[C@H](O)[C@@H]4c4c(oc(CCc5ccccc5)cc4=O)[C@@H]3O)cc(=O)c2c1	Non-Toxic
8.5	COc1ccc2oc(CCc3ccc(OC)c4c3[C@@H]3c5c(oc(CCc6ccccc6)cc5=O)[C@@H](O)[C@H](O4)[C@H]3O)cc(=O)c2c1	Non-Toxic
11.5	O=c1cc(CCc2ccccc2)oc2c1[C@@H]1c3c(ccc4oc(CCc5ccccc5)cc(=O)c34)O[C@@H]([C@@H]1O)[C@H]2O	Non-Toxic
7.6	O=c1cc(CCc2ccccc2)oc2c1[C@H]1c3c(ccc4oc(CCc5ccccc5)cc(=O)c34)O[C@H]([C@H]1O)[C@@H]2O	Non-Toxic
4.4	COc1ccc(CCc2cc(=O)c3c(O)c(O)c(O)c(Cl)c3o2)cc1	
8.5	COc1ccc2oc(CCc3ccc(OC)c4c3[C@H]3c5c(oc(CCc6ccccc6)cc5=O)[C@H](O)[C@@H](O4)[C@@H]3O)cc(=O)c2c1	Non-Toxic
8.8	O=c1cc(CCc2ccccc2)oc2c1[C@H]1c3ccc4c(=O)cc(CCc5ccccc5)oc4c3O[C@H]([C@H]1O)[C@@H]2O	Non-Toxic
7	COc1ccc(CCc2cc(=O)c3c(o2)[C@H](O)[C@H]2Oc4c(OC)ccc(CCc5cc(=O)c6cc(OC)ccc6o5)c4[C@@H]3[C@H]2O)cc1	Non-Toxic
9.3	COc1ccc(CCc2cc(=O)c3c(o2)[C@@H](O)[C@@H]2Oc4ccc5oc(CCc6ccccc6)cc(=O)c5c4[C@H]3[C@@H]2O)cc1	Non-Toxic
